Reference: paper PMC7847313 (Journal of natural products, 2018)
pIC50: −log10 of the molar value. Like-named read-outs stand apart in the source and are kept apart here. *1 amine or outer side, *2 acyl side, *3 side chain or, on linkers, in order; H or OH if unused. Where a SMILES comes first, the peptide text is derived from it. Bridges are numbered along the chain shown (N, C = ends). [ ]: non-standard residue; d: D form. The star is where a group is joined. Ahp(3S,6R)alloIle = CC[C@@H](C)[C@@H](C(=O)[*:2])N1C(=O)[C@@H](N[*:1])CC[C@H]1O; Propanoyl(2R-OMe,3-OSO3H) = CO[C@H](COS(=O)(=O)O)C(=O)*; NMeTyr(3-Br,OMe) = CN[C@@H](Cc1ccc(OC)c(Br)c1)C(=O)O; Cit = NC(=O)NCCC[C@H](N)C(=O)O; Butyryl = CCCC(=O)*

Experiments:
chymotrypsin [1] = molecular target: T1, chymotrypsin (Bos taurus, UniProt P00766); assay: Chymotrypsin assay; assay type: biochemical
In short: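 Enzyme (4 units/mL, in cold 1 mM HCl) and BTEE (1.18 mM) in 80 mM Tris-HCl, pH 7.8, made fresh. BTEE, buffer, CaCl2 and test compound (MeOH dilution series; MeOH blank) were equilibrated at 25 °C, then enzyme added last. A256 followed continuously: 3 min uninhibited, 30 s intervals with inhibitor. Activity in BTEE units/mL; IC50 by nonlinear regression.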

[2] = cited from earlier work
[3] = system: Vibrio cholerae secreted serine protease activity; conditions: as low as in cultures of T2S mutants, averaged; cited from earlier work
[4] = system: NCI-H460 lung cancer cells; conditions: cited from earlier work
[5] = system: neuro-2a neuroblastoma cells; conditions: read-out: IC50 neuro-2a neuroblastoma cells; cited from earlier work
chymotrypsin [6] = molecular target: T1, chymotrypsin; conditions: cited from earlier work

## CC[C@@H](C)[C@H]1C(=O)N(C)[C@@H](Cc2ccc(OC)c(Br)c2)C(=O)N[C@@H]([C@@H](C)CC)C(=O)O[C@H](C)[C@H](NC(=O)[C@H](NC(=O)[C@H](O)COS(=O)(=O)O)C(C)C)C(=O)N[C@@H](CCCCN)C(=O)N[C@H]2CC[C@@H](O)N1C2=O [Jizanpeptin A (1), Jizanpeptin A]
Chymotrypsin [1]
  pIC50: < 5.00

## CC[C@@H](C)[C@H]1C(=O)N(C)[C@@H](Cc2ccc(OC)c(Br)c2)C(=O)N[C@@H]([C@@H](C)CC)C(=O)O[C@H](C)[C@H](NC(=O)[C@H](NC(=O)[C@@H](COS(=O)(=O)O)OC)C(C)C)C(=O)N[C@@H](CCCCN)C(=O)N[C@H]2CC[C@@H](O)N1C2=O [Jizanpeptin B (2), Jizanpeptin B]
Chymotrypsin [1]
  pIC50: < 5.00

## CC[C@@H](C)[C@H]1C(=O)N(C)[C@@H](Cc2ccc(OC)c(Br)c2)C(=O)N[C@@H]([C@@H](C)CC)C(=O)O[C@H](C)[C@H](NC(=O)[C@@H](NC(=O)[C@@H](COS(=O)(=O)O)OC)C(C)C)C(=O)N[C@@H](CCCCN)C(=O)N[C@H]2CC[C@@H](O)N1C2=O [Jizanpeptin C (3), Jizanpeptin C]
Chymotrypsin [1]; standardized assay conditions, up to 10 μM
  efficacy as a chymotrypsin inhibitor: full efficacy

## CC[C@@H](C)[C@H]1C(=O)N(C)[C@@H](Cc2ccc(OC)c(Br)c2)C(=O)N[C@@H]([C@@H](C)CC)C(=O)O[C@H](C)[C@H](NC(=O)[C@@H](NC(=O)[C@@H](COS(=O)(=O)O)OC)[C@@H](C)CC)C(=O)N[C@@H](CCCCN)C(=O)N[C@H]2CC[C@@H](O)N1C2=O [Jizanpeptin D (4), Jizanpeptin D] ({Propanoyl(2R-OMe,3-OSO3H)}-ITK[Ahp(3S,6R)alloIle][NMeTyr(3-Br,OMe)]I; ester 2-C)
Chymotrypsin [1]
  pIC50: < 5.00

## CC[C@@H](C)[C@H]1C(=O)N(C)[C@@H](Cc2ccc(OC)c(Br)c2)C(=O)N[C@@H]([C@@H](C)CC)C(=O)O[C@H](C)[C@H](NC(=O)[C@H](NC(=O)[C@@H](COS(=O)(=O)O)OC)C(C)C)C(=O)N[C@@H](CCCNC(=N)N)C(=O)N[C@H]2CC[C@@H](O)N1C2=O [Jizanpeptin E (5), Jizanpeptin E]
Chymotrypsin [1]
  pIC50: < 5.00

## C/C=C1/NC(=O)C(NC(=O)C(NC(=O)C(CO)OC)C(C)C)C(C)OC(=O)C(C(C)C)NC(=O)C(Cc2ccccc2)N(C)C(=O)C(Cc2ccccc2)N2C(=O)C(CCC2O)NC1=O (stereo not drawn) [dolastatin 13]
[2]; terminal Gac
  cytotoxicity: nanomolar cytotoxicity

## CC(=O)N[C@@H](CC(C)C)C(=O)N[C@@H](CC(C)C)C(=O)N[C@H](C=O)CCCNC(=N)N [leupeptin]
[3]
  reduction in fluorescence, positive control: 93%

## C/C=C1\NC(=O)[C@@H](NC(=O)[C@H](CCc2ccc(O)cc2)NC(=O)[C@H](C)NC(=O)[C@H](O)COS(=O)(=O)O)[C@@H](C)OC(=O)[C@H](C(C)C)NC(=O)[C@H](Cc2ccc(O)cc2)N(C)C(=O)[C@H](Cc2ccccc2)N2C(=O)[C@H](CC[C@H]2O)NC1=O [lyngbyastatin 4]
[2]; terminal Gac-sulfate
  cytotoxicity: no cytotoxicity

## CCCC(=O)N[C@H](CCC(N)=O)C(=O)N[C@@H]1C(=O)N[C@@H](CCCNC(N)=O)C(=O)N[C@H]2CC[C@@H](O)N(C2=O)[C@@H]([C@H](C)CC)C(=O)N(C)[C@@H](Cc2ccc(OC)c(Br)c2)C(=O)N[C@@H](C(C)C)C(=O)O[C@@H]1C [symplocamide A] (Butyryl-[dQ]T[Cit][Ahp(3S,6R)alloIle][NMeTyr(3-Br,OMe)]V; ester 2-C)
[4]
  cytotoxicity to NCI-H460 lung cancer cells: remarkably cytotoxic
[4]; read-out: IC50 NCI-H460 lung cancer cells
  pIC50: 7.40
[5]
  pIC50: 7.54
Chymotrypsin [6]
  selectivity chymotrypsin over trypsin: greater selectivity for chymotrypsin over trypsin
